Screening results from PubChem.
Rtt109 HAT inh = inhibitors of Candida albicans Rtt109/Vps75 histone acetyltransferase; inhibition, % at 34.9 µM; 0.16% of 330,000 active; purified Rtt109/Vps75, ThioGlo CoA-SH fluorescence, 4 h;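 active = inhibition of at least 50% in every replicate; inconclusive = best replicate reaches 50% inhibition but some replicates fall short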
Target sequence (Q5AAJ8 whole entry, looked up): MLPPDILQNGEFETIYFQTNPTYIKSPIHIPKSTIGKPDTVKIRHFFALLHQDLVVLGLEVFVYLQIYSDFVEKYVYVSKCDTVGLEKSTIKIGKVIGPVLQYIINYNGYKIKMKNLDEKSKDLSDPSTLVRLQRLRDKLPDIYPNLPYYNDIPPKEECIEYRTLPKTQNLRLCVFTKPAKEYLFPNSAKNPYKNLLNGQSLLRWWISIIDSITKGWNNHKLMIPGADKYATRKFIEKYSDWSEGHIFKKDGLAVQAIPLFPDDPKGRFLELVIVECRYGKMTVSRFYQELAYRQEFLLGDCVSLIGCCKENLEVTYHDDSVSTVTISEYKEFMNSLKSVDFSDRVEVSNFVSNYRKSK
ALR H2O2 inh = human ALR oxidase inhibition via reduced H2O2; P55789; purified ALR, DTT oxidation, H2O2 HRP-luminol luminescence; inhibition, % (test concentration not listed); 3.8% of 290,000 active;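 active = mean replicate inhibition above about 79%, with every replicate also reaching it, limit read from the data; inconclusive = only one of the two criteria met; inactive = mean below limit and not every replicate reaching it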
Target sequence (P55789 whole entry, looked up): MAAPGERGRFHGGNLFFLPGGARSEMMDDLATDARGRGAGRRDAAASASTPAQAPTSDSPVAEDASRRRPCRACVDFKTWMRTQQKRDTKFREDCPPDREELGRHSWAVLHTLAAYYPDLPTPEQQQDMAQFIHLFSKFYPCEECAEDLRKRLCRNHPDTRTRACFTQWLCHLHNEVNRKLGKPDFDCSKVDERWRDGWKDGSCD
CAL PDZ FP-1 = blocks peptide binding to human CAL PDZ domain. inhibition, % at 20 µM. Q9HD26. 0.02% of 330,000 active. purified CAL PDZ, TMR-peptide fluorescence polarization, 1 h. AID 504414;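 active = highest replicate inhibition of at least 40%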;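 also: plate controls were DMSO neutral control wells for no effect and unlabeled competitor peptide control wells for full effect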
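Read-out basis: mP drop reported as inhibition | Assay system: Tagged CAL PDZ protein CerCALP, purified | Benchmarks: Unlabelled peptide for full inhibition, DMSO wells as neutral | Schedule: 1 h incubation at room temperature before polarization reading | Buffer or medium: Sodium phosphate/NaCl buffer pH 7.4 with TCEP, IgG, Thesit | Doses: Single point, 20 µM | Measured by: Fluorescence polarization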
CAL PDZ FP-2 = inhibitors of human CAL PDZ peptide binding | inhibition, % at 24.9 µM | 0.92% of 300,000 active | purified CAL PDZ, TMR-peptide fluorescence polarization, 1 h;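 active = mean inhibition of at least 30% with at least half of replicates also reaching 30%; inconclusive = no clear call, values can overlap the other calls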;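 also: 0% = DMSO neutral control and 100% = excess unlabeled competitor peptide PRC23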
Dyrk1A ADPGlo = Dyrk1A (rat) kinase inhibition; 0.43% of 310,000 active; ADP-Glo luminescence, NFATc1 peptide; inhibition, % at 12.5 µM; in the data active = inhibition above about 50%;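 also: plate controls were vehicle with enzyme for no effect and no enzyme for full effect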
Starred values were filed as active, the others as inactive; i = inactive; u = inconclusive; x = no result given. Compounds with a hit are over-represented: about 4.3% of the library has one in this group of screens.

SMILES	Rtt109 HAT inh	ALR H2O2 inh	CAL PDZ FP-1	CAL PDZ FP-2	Dyrk1A ADPGlo
Cc1nc(Nc2ccc(C(=O)O)cc2)sc1-c1ccccc1	-2	-3	0	56*	27
COc1cc(C#N)c(NC(=S)N2CCOCC2)cc1OC	x	-141	x	x	x
COc1cc(OC)cc(C(=O)N[C@H](C(=O)OCC(=O)Nc2sccc2C#N)C(C)C)c1	-6	x	-2	-2	x
CSc1ncccc1C(=O)N1CCCC(Nc2ccc(C)c(C)c2)C1 (stereo not drawn)	1	99*	-1	-4	-2
COc1cc(CCN2C(=O)c3cccc4cccc(c34)C2=O)c(S(=O)(=O)NCCCO)cc1OC	-30	-6	-5	-3	-5
N#Cc1ccc(NC(=O)CN2C(=O)NC3(CCCC3)C2=O)cc1	23	x	-2	1	-17
CN(C)c1ccc(C(=O)NCC(c2cccs2)N2CCOCC2)cc1 (stereo not drawn)	7	x	0	x	-2
Cc1c(C(=O)N2CCN(c3ccc(F)cc3)CC2)sc2nc3n(c(=O)c12)CCC3	2	u	0	86*	3
Cc1ccc(C(=O)Nc2ccccc2C(=O)O)cc1S(=O)(=O)Nc1ccc(Br)cc1	48	98*	-2	-1	x
CCCc1cc(CNC(=O)C2CCC(=O)N(CCc3cccc(F)c3)C2)on1 (stereo not drawn)	0	-3	-1	35*	2
Cc1ccc(NC(=O)OCCNC(=O)OC(C)C)cc1	-9	-7	0	38*	0
Cc1nn(C)c(C)c1C1C(C#N)=C(N)OC2=C1C(=O)CCC2 (stereo not drawn)	-1	x	0	0	-8
COc1ccccc1-c1c(C)nn2c(N)c(-c3ccccc3)cnc12	-3	4	x	69*	3
Cc1nc2c(C(=O)NCc3ccccc3Cl)c[nH]n2c(=O)c1Cl	-6	x	-2	-3	-5
COc1ccc(S(=O)(=O)NCC2CCCN(Cc3cccc(C(C)=O)c3)C2)cc1 (stereo not drawn)	-14	76*	-2	-3	-1
O=c1c(O)c(-c2ccc(O)c(O)c2)oc2cc(O)cc(O)c12	1	99*	1	-3	4
COC(=O)/C(=C/Nc1ccccc1)[N+](=O)[O-]	33	-6	-2	4	3
COc1cc(/C=N/Nc2nc(=O)[nH]nc2C)cc(OC)c1O	3	93*	-3	-3	18
O=C(CN1CCN(Cc2cccc(Cl)c2)C1=O)NCc1cccs1	-8	0	-1	3	-7
O=S(=O)(NC1CCCCC1N1CCN(c2ccc(F)cc2)CC1)c1ccccc1 (stereo not drawn)	4	21	0	2	-6
COc1ccc(NC2CCCN(C(=O)CCN3CCCC3=O)C2)cc1 (stereo not drawn)	-2	98*	-3	-6	11
O=C(ONc1ccc(N=NC(=O)c2ccccc2O)cc1)c1ccccc1	-10	98*	-2	-21	-5
O=C(CCCC1=NS(=O)(=O)c2ccccc2N1)N1CCN(c2ccc(Cl)cc2)CC1	8	96*	1	x	-2
CC(OC(=O)C1CCN(S(=O)(=O)c2ccc(Cl)cc2)CC1)C(=O)NC1CCCCC1C (stereo not drawn)	6	-2	-3	-3	1
Cc1cc(C)nc(NS(=O)(=O)c2ccc(NC(=O)CN3C(=O)C4CC=CCC4C3=O)cc2)n1 (stereo not drawn)	-4	-12	-2	0	-13
SMILES	Rtt109 HAT inh	ALR H2O2 inh	CAL PDZ FP-1	CAL PDZ FP-2	Dyrk1A ADPGlo
COc1cc(/C=N/Nc2nc(C)cc(=O)[nH]2)cc(OC)c1O	-10	x	-1	3	0
CCCCCOc1ccc(CSC(=N)N)cc1[N+](=O)[O-]	-3	99*	0	-7	10
Cc1cc(NC(=O)c2cc([N+](=O)[O-])cc([N+](=O)[O-])c2C)no1	10	-26	0	x	-5
COC(=O)Cn1c(=O)c2c(nc3n2CCCN3CCc2ccccc2)n(C)c1=O	5	x	-1	1	0
C/C(=N\Nc1cccc(Cl)c1)c1ccc(-n2ccnc2)cc1	2	x	-2	-2	3
CCCCOc1ccc(CSC2=NCCN2)cc1[N+](=O)[O-]	27	100*	-1	-2	4
Cc1noc(C)c1C(=O)N1CCCC(Nc2ccc(C(C)C)cc2)C1 (stereo not drawn)	2	98*	-1	-1	-2
Cn1cc(CNC(=O)C23CC4CC(CC(C4)C2)C3)cn1	x	-4	-4	-2	-3
COc1ccccc1N1CCN(S(=O)(=O)c2cccs2)CC1	8	66	x	-2	-8
CC1=Nc2ccccc2N=C(NC(=O)c2ccccc2)C1c1ccccc1 (stereo not drawn)	3	-2	-1	-6	-2
COc1ccc(-n2ccnc(SCC(=O)NCc3ccccc3Cl)c2=O)cc1	-5	99*	-2	7	-4
O=C(CSc1nc2ccccc2c(=O)n1-c1ccc(F)cc1F)c1c[nH]c2ccccc12	2	-6	0	-5	-4
CC(=O)c1cccc(NC(=O)CSc2nc(=O)n(CCN3CCOCC3)c3c2CCC3)c1	9	-416	-2	6	1
CC1(C)CC(=O)C(C=NCCN2CCNC2=O)=C(O)C1	-17	-8	0	52*	6
COC(=O)N=Nc1c(O)[nH]c2ccc(Br)cc12	-6	3	-3	-1	1
Cc1ccc2nc(SCC(=O)Nc3cccnc3Cl)[nH]c2c1	-6	88*	-1	-3	0
CCN(c1ccccc1)C1(O)C(=O)c2ccccc2C1=O	0	95*	0	-1	-7
O=C(CSCc1ccc(F)cc1)N1CCN(c2ccc(F)cc2)CC1	-1	98*	0	5	1
O=C(CCn1cccn1)Nc1ccc(-c2ccno2)cc1	-1	-7	-4	-4	2
COc1ccc(CN2C(=O)[C@@H]3C(c4ccc(F)cc4)=NO[C@@H]3C2=O)cc1	2	99*	0	x	-4
COc1cc(CN(C)CC2CCCN(CCc3ccccc3F)C2)cc(Cl)c1OC (stereo not drawn)	15	5	2	0	1
COc1ccc(N/N=C(/C(C)=O)N2CCCc3ccccc32)cc1	6	96*	-1	-4	-3
NC(=O)c1cnn(C2CCS(=O)(=O)C2)c1 (stereo not drawn)	-3	1	-3	-1	0
CCN(CC(=O)Nc1ccc(NC(C)=O)cc1)C(=O)/C=C/c1ccc(S(=O)(=O)N2CCCCCC2)cc1	0	0	-3	-2	-2
CCC(C)NC(=O)c1ccc(CSc2nc3ccncc3n2Cc2ccc(F)cc2)cc1 (stereo not drawn)	2	15	-1	x	-6
O=C(O)c1ccc(N=Nc2c(O)[nH]c3ccc(Br)cc23)cc1	5	x	x	-5	9
CCN(CCNC(=O)C1CCCN(S(=O)(=O)CC)C1)c1ccccc1 (stereo not drawn)	7	99*	-1	-1	-5
COc1ccc(C(=O)C2=NN(C(C)=O)CC2c2ccco2)cc1 (stereo not drawn)	2	-159	-3	-6	-5
